The test system of one experiment is HepG2. The experiment is described as follows: Cytotoxicity against human HepG2 cells after 24 hrs by MTT assay. The class given is functional, cell-based. The procedure, abridged:
(§1)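 MTT assay in RPMI 1640 with 10% fetal calf serum, 2 mM L-glutamine and […]. Log-phase cells seeded, attached 24 h at 37 °C and 5% CO₂, then treated at 0–100 μM. Compounds dissolved in DMSO (1 mg/mL stock), DMSO below 0.1% in wells. Five wells per concentration, triplicate experiments. Blank-corrected OD taken as % of untreated growth, IC50 = 50% inhibition.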
For orientation: Tetrazolium assays rely on reduction of a dye to a coloured formazan, in cell work by metabolically active cells.

In a further experiment the test system is K562. The experiment can be described thus: Cytotoxicity against human K562 cells after 24 hrs by MTT assay. The class given is functional, cell-based. The procedure, abridged:
as §1

The test system of experiment [1] is HeLa. The experiment is described as follows: Cytotoxicity against human HeLa cells after 24 hrs by MTT assay. It is filed as functional, cell-based. The method in brief:
as §1

Experiment [2] is described as follows: Cytotoxicity against human […] cells after 24 hrs by MTT assay. The class given is functional, cell-based. The method in brief:
as §1

For experiment [3], the system named is HeLa. The experiment is described as follows: Induction of apoptosis in human HeLa cells at 0.375 uM after 24 hrs by FITC/AnnexinV-based flow cytometric analysis (reference value: 0.98%). It is filed as functional. (A flow cytometer gives signals particle by particle.)
In experiment [4] the test system is HeLa. The experiment is described as follows: Cell cycle arrest in human HeLa cells assessed as accumulation in G1 phase at 0.375 uM after 36 hrs by PI-staining based flow cytometric analysis (reference value: 47.36%). The class given is functional. The method in brief:
(§2)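 HeLa cells (1 × 10⁵) exposed 36 h to 0, 0.375, 1.5 or 3 μM; washed twice in ice-cold PBS, harvested and fixed. Then RNase A (0.1 mg/mL, 37 °C, 30 min) and propidium iodide staining (30 min on ice, dark). Flow cytometry gave sub-G1, G1, S and G2 fractions, compared with untreated cultures.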

Experiment [5] deals with HeLa. The experiment is described as follows: Induction of apoptosis in human HeLa cells at 3 uM after 24 hrs by FITC/AnnexinV-based flow cytometric analysis (reference value: 0.98%). It is filed as functional.
The species named for experiment [6] is Capra hircus. The experiment can be described thus: Inhibition of goat tubulin polymerization assessed as club shaped cytoskeleton at 3 uM after 30 mins by transmission electron microscopic analysis. The method in brief:
(§3)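 Microtubule protein from goat brain purified by repeated warm polymerisation and cold depolymerisation cycles with glycerol, ATP and GTP. Tubulin incubated ± compound 30 min at 37 °C in 80 mM PIPES pH 6.9, 1 mM MgCl₂, […], 30% glycerol, 1 mM GTP. Fixed in 0.5% glutaraldehyde, grids stained with uranyl acetate, viewed by TEM at 100 kV.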

The subject of experiment [7] is HeLa. The experiment can be described thus: Cell cycle arrest in human HeLa cells assessed as decrease in S phase after 36 hrs by PI-staining based flow cytometric analysis. It is filed as functional. The method in brief:
as §2

In experiment [8] the test system is HeLa. The experiment can be described thus: Cell cycle arrest in human HeLa cells assessed as accumulation in G1 phase at 1.5 uM after 36 hrs by PI-staining based flow cytometric analysis (reference value: 47.36%). It is filed as functional. The procedure, abridged:
as §2

Experiment [9] concerns HeLa. The experiment is described as follows: Cell cycle arrest in human HeLa cells assessed as accumulation in subG1 phase at 1.5 uM after 36 hrs by PI-staining based flow cytometric analysis (reference value: 0.2%). The class given is functional. The procedure, abridged: as §2
Experiment [10] deals with HeLa. The experiment is described as follows: Induction of apoptosis in human HeLa cells assessed as late apoptotic cells at 0.375 to 3 uM after 24 hrs by FITC/AnnexinV-based flow cytometric analysis (reference value: 0.81%). The class given is functional.
Experiment [11] concerns HeLa. The experiment can be described thus: Cell cycle arrest in human HeLa cells assessed as decrease in G2 phase after 36 hrs by PI-staining based flow cytometric analysis. The class given is functional. The method in brief:
as §2

The subject of experiment [12] is HeLa. The experiment can be described thus: Cell cycle arrest in human HeLa cells assessed as accumulation in subG1 phase at 0.375 uM after 36 hrs by PI-staining based flow cytometric analysis (reference value: 0.2%). It is filed as functional. The procedure, abridged:
as §2

The test system of experiment [13] is HeLa. The experiment can be described thus: Cell cycle arrest in human HeLa cells assessed as accumulation in G1 phase at 3 uM after 36 hrs by PI-staining based flow cytometric analysis (reference value: 47.36%). It is filed as functional. The method in brief:
as §2

Experiment [14] has as its system HeLa. The experiment is described as follows: Cell cycle arrest in human HeLa cells assessed as accumulation in G1 phase after 36 hrs by PI-staining based flow cytometric analysis. It is filed as functional. The method in brief:
as §2

The test system of experiment [15] is HeLa. The experiment is described as follows: Cell cycle arrest in human HeLa cells assessed as accumulation in subG1 phase at 3 uM after 36 hrs by PI-staining based flow cytometric analysis (reference value: 0.2%). It is filed as functional. The method in brief:
as §2

The subject of experiment [16] is HeLa. The experiment is described as follows: Induction of apoptosis in human HeLa cells at 1.5 uM after 24 hrs by FITC/AnnexinV-based flow cytometric analysis (reference value: 0.98%). It is filed as functional.
The test system of experiment [17] is HeLa. The experiment is described as follows: Cell cycle arrest in human HeLa cells assessed as accumulation in subG1 phase after 36 hrs by PI-staining based flow cytometric analysis. It is filed as functional. The procedure, abridged:
as §2

Experiment [18] is filed under the species Capra hircus. The experiment can be described thus: Inhibition of goat tubulin polymerization at 3 uM after 30 mins by transmission electron microscopic analysis. The method in brief:
as §3

In experiment [19] the test system is HeLa. The experiment is described as follows: Induction of apoptosis in human HeLa cells assessed as early apoptotic cells at 0.375 to 3 uM after 24 hrs by FITC/AnnexinV-based flow cytometric analysis (reference value: 0.17%). It is filed as functional.

Calls of active or inactive are those of the source. The calls are words filed in the database; no cut-off is given here.

`COc1cc([C@@H]2c3cc4c(cc3[C@@H](O[C@@H]3O[C@@H]5CO[C@@H](C)O[C@H]5[C@H](O)[C@H]3O)[C@H]3COC(=O)[C@H]23)OCO4)cc(OC)c1O` [ETOPOSIDE]: the IC50 (commonly the point on the concentration scale where inhibition reaches its midpoint) came out at 104 µM in the experiment on HepG2 (Homo sapiens, HepG2, 24 h); 2.85 µM with K562 (Homo sapiens, K562, 24 h); 17.7 µM in the experiment on HeLa [1] (Homo sapiens, HeLa, 24 h); 26.9 µM in experiment [2] (Homo sapiens, 24 h).

For `COc1ccc(/C=C\c2cc(OC)c(OC)c(OC)c2)cc1NC(=O)[C@H](C)NC(=O)OC1CC(C)(C)N([O])C(C)(C)C1`, the half-maximal inhibitory concentration (IC50) with HepG2 (hepg2) turned out to be 0.73 µM; in the experiment with K562 (k562), 1.56 µM; in the experiment on HeLa [1] (hela) it was 0.39 µM; in [2], 0.96 µM.

For the molecule `COc1ccc(/C=C\c2cc(OC)c(OC)c(OC)c2)cc1NC(=O)[C@@H](NC(=O)OC1CC(C)(C)N([O])C(C)(C)C1)C(C)C`, the IC50 in the experiment on HepG2 (hepg2) amounted to 1.05 µM; with K562 (k562) it was 12 µM; in the experiment on HeLa [1] (hela), 0.15 µM; in [2], 0.43 µM.

`COc1ccc(/C=C\c2cc(OC)c(OC)c(OC)c2)cc1NC(=O)[C@H](Cc1ccccc1)NC(=O)OC1CC(C)(C)N([O])C(C)(C)C1`: the IC50 in the experiment on HepG2 (hepg2) amounted to 0.28 µM; with K562 (k562), 5.8 µM; in the experiment with HeLa [1] (hela), 8.37 µM; in experiment [2] it was 6.33 µM.

Turning to `COc1ccc(/C=C\c2cc(OC)c(OC)c(OC)c2)cc1NC(=O)C1CC(C)(C)N([O])C(C)(C)C1`, the IC50 in the experiment on HepG2 (hepg2) is 51.2 µM; in the experiment on K562 (k562), 16.9 µM; in the experiment on HeLa [1] (hela), 59.2 µM; in experiment [2], 42.5 µM.

Consider `COc1ccc(/C=C\c2cc(OC)c(OC)c(OC)c2)cc1NC(=O)C1CC(C)(C)N([O])C1(C)C` (stereo not drawn), for which the concentration for half-maximal inhibition (IC50) with HepG2 (hepg2) amounted to 25 µM; with K562 (k562), 10.4 µM; in the experiment on HeLa [1] (hela), 7.6 µM; in [2], 4.93 µM.

With `COc1ccc(/C=C\c2cc(OC)c(OC)c(OC)c2)cc1NC(=O)[C@H](Cc1c[nH]c2ccccc12)NC(=O)OC1CC(C)(C)N([O])C(C)(C)C1`, the IC50 in the experiment with HepG2 (hepg2) amounted to 2.27 µM; with K562 (k562) it was 0.56 µM; in the experiment on HeLa [1] (hela), 2.08 µM; in experiment [2], 3.55 µM.

Consider `COc1ccc(/C=C\c2cc(OC)c(OC)c(OC)c2)cc1NC(=O)[C@@H]1CCCN1C(=O)OC1CC(C)(C)N([O])C(C)(C)C1`, for which the IC50 was 4.48 µM with HepG2 (hepg2), 5.53 µM with K562 (k562), 3.39 µM with HeLa [1] (hela) and 4.71 µM in experiment [2].

As for `COc1ccc(/C=C\c2cc(OC)c(OC)c(OC)c2)cc1NC(=O)C1=CC(C)(C)N([O])C(C)(C)C1`, the IC50 in the experiment with HepG2 (hepg2) amounted to 10.7 µM; in the experiment on K562 (k562) it was 15.6 µM; in the experiment with HeLa [1] (hela), 8.57 µM; in [2], 6.21 µM.

On to `COc1ccc(/C=C\c2cc(OC)c(OC)c(OC)c2)cc1NC(=O)[C@H](CCSC)NC(=O)OC1CC(C)(C)N([O])C(C)(C)C1`, for which the IC50 was determined as 2.05 µM in the experiment with HepG2 (hepg2), 4.15 µM in the experiment with K562 (k562), 1.16 µM in the experiment with HeLa [1] (hela) and 1.68 µM in [2].

As to `COc1ccc(/C=C\c2cc(OC)c(OC)c(OC)c2)cc1NC(=O)C1=CC(C)(C)N([O])C1(C)C`, the IC50 is 38.8 µM with HepG2 (hepg2), more than 100 µM with K562 (k562), 42.3 µM with HeLa [1] (hela) and more than 100 µM in experiment [2].

With `COc1ccc(/C=C\c2cc(OC)c(OC)c(OC)c2)cc1NC(=O)CNC(=O)OC1CC(C)(C)N([O])C(C)(C)C1`, the Activity in the experiment with HeLa [3] was 43.99%; with HeLa [4] it was 32.85%; in the experiment on HeLa [5], 66.54%; in the experiment with HeLa [7] it was “Dose-dependent effect”; in the experiment with HeLa [8], 85.82%; with HeLa [9], 16.71%. The Activity in the experiment on HeLa [10] is 13.96%; in the experiment with HeLa [11] it was “Dose-dependent effect”; in the experiment on HeLa [12], 1.14%; with HeLa [13], 96.25%; in the experiment on HeLa [14], “Dose-dependent effect”; in the experiment with HeLa [15] it was 32.42%. Further, the Activity was 55.75% in the experiment on HeLa [16], “Dose-dependent effect” with HeLa [17] and 52.6% with HeLa [19]. Moreover, the inhibition result in the experiment listed under Capra hircus [6] and in the experiment filed under Capra hircus [18] was “Active” throughout. The IC50 was found to be 0.98 µM in the experiment with HepG2 (hepg2), 1.09 µM with K562 (k562), 0.41 µM with HeLa [1] (hela) and 0.39 µM in experiment [2].

For `COc1ccc(/C=C\c2cc(OC)c(OC)c(OC)c2)cc1N`, the IC50 is 0.028 µM in the experiment with HepG2 (Homo sapiens, HepG2, 24 h); 0.12 µM with K562 (Homo sapiens, K562, 24 h); 0.403 µM in the experiment with HeLa [1] (Homo sapiens, HeLa, 24 h); 0.014 µM in [2] (Homo sapiens, 24 h).

In the case of `CC[C@H](C)[C@H](NC(=O)OC1CC(C)(C)N([O])C(C)(C)C1)C(=O)Nc1cc(/C=C\c2cc(OC)c(OC)c(OC)c2)ccc1OC`, the IC50 came out at 2.19 µM with HepG2 (hepg2), 18.8 µM in the experiment on K562 (k562), 2.33 µM in the experiment with HeLa [1] (hela) and 3.07 µM in experiment [2].
